Activity calls are given as the source filed them.
Tested on: not listed separately
Experiment: Growth inhibition of human WI38 cells after 96 hrs by sulphorhodamine B assay
Assay type: cell-based
Conditions: WI-38 cells
In short: (§1)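 SRB growth assay; MCF7 and WI38 seeded 4000 cells/well, A549 2000 cells/well, attached overnight, then exposed to freshly made drug solutions (0.1 to 50 μM) for 96 h. Fixed with cold 10% TCA, stained with 0.4% SRB; absorbance at 540 nm as percent of untreated control, IC50 from mean absorbance.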

| Compound | GI50 at 96 h |
| --- | --- |
| O=C(CCNC(=O)/C(Cc1ccc(O)c(Br)c1)=N/O)NO | 7.86 µM |
| O=C(NCCS)/C(Cc1ccccc1)=N/O | 10.9 µM |
| CSCCNC(=O)/C(Cc1ccc(O)c(Br)c1)=N/O | > 50 µM |
| CSCCNC(=O)/C(Cc1ccc(O)c(Br)c1)=N/N | > 50 µM |
| CO/N=C(\Cc1ccc(O)c(Br)c1)C(=O)NCCSSCCNC(=O)/C(Cc1ccc(O)c(Br)c1)=N/OC | > 50 µM |

Biological target: DNA (cytosine-5)-methyltransferase 1 (Homo sapiens, UniProt P26358)
Experiment: Inhibition of full length N-terminal His6-tagged human DNMT1 at 120 uM after 1 hr by fluorescence analysis
Conditions: not given
In short: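 Baculovirus-expressed DNMT1 (80 nM final) with SAM (10 μM final) and hemimethylated hairpin oligo (125 nM final) in MOPS buffer pH 6.5 with 1 mM DTT, 1 h room temperature. Stopped with Gla1 plus 125 μM SAH, developed 7 h; fluorescence Ex 485/Em 520 nm. Thiols made in situ by TCEP reduction; no SAM as full-inhibition control.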

Chain of DNA (cytosine-5)-methyltransferase 1 (P26358 whole entry): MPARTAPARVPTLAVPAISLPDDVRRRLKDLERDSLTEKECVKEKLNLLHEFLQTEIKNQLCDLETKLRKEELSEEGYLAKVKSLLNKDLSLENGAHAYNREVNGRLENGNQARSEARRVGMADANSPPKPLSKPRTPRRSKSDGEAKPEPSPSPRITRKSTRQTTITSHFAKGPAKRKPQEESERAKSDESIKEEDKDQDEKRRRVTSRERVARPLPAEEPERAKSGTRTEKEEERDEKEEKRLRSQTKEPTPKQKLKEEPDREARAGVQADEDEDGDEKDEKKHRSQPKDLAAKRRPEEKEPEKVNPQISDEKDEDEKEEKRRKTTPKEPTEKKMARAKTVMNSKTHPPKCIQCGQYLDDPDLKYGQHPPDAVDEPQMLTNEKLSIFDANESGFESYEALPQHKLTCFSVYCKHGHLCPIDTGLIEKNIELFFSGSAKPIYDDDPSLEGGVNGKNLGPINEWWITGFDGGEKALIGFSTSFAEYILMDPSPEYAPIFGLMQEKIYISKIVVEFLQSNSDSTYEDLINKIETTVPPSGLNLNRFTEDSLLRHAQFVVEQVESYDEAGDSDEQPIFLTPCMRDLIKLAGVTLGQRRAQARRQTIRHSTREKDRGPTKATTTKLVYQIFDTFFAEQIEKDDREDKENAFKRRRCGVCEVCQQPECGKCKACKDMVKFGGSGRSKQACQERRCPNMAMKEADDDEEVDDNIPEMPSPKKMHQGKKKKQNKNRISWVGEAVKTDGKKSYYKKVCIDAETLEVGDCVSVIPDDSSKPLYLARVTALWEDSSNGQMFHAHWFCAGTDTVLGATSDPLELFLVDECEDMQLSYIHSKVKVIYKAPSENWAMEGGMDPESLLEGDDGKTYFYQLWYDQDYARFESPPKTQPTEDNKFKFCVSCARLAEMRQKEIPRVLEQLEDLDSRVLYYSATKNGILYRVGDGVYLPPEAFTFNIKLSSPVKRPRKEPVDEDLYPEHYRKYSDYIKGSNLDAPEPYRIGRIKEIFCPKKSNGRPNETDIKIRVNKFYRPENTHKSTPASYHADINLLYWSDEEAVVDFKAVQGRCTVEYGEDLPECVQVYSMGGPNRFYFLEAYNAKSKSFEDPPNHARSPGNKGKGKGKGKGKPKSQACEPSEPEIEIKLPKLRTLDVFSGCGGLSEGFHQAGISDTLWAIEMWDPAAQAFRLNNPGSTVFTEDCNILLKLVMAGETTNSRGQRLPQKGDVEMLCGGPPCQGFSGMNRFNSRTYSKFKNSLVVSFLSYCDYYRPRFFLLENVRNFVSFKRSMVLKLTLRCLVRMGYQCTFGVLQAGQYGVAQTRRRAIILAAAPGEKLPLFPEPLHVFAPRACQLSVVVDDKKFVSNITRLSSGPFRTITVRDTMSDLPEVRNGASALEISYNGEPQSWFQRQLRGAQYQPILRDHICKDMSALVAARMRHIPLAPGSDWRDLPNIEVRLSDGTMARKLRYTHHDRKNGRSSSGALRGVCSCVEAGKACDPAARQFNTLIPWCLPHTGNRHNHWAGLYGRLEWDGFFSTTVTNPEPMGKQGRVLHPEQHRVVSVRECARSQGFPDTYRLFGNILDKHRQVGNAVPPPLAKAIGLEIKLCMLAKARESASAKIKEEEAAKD

| inhibition | Compound |
| --- | --- |
| inactive | O=C(NCCS)/C(Cc1ccccc1)=N/O |

Tested on: MCF7
Experiment: Inhibition of Class 1 histone deacetylase in human MCF7 cells assessed as up-regulation of p21 protein level at 1 uM after 24 hrs by Western blot analysis
Assay type: cell-based
Conditions: not given
In short: (§2)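 MCF7 cells (5 × 10^6 per T75 flask) treated 24 h, harvested by trypsinization, lysed in RIPA on ice; 50 μg total protein resolved on 12% SDS-PAGE, transferred to nitrocellulose and probed for histone, acetylated histone, tubulin, acetylated tubulin, p21 and actin. Untreated cells as negative control.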

| Compound | inhibition |
| --- | --- |
| O=C(CCNC(=O)/C(Cc1ccc(O)c(Br)c1)=N/O)NO | Active |

Biological target: T1, Protein deacetylase HDAC6 (Homo sapiens) (UniProt Q9UBN7)
T1 sequence (whole entry): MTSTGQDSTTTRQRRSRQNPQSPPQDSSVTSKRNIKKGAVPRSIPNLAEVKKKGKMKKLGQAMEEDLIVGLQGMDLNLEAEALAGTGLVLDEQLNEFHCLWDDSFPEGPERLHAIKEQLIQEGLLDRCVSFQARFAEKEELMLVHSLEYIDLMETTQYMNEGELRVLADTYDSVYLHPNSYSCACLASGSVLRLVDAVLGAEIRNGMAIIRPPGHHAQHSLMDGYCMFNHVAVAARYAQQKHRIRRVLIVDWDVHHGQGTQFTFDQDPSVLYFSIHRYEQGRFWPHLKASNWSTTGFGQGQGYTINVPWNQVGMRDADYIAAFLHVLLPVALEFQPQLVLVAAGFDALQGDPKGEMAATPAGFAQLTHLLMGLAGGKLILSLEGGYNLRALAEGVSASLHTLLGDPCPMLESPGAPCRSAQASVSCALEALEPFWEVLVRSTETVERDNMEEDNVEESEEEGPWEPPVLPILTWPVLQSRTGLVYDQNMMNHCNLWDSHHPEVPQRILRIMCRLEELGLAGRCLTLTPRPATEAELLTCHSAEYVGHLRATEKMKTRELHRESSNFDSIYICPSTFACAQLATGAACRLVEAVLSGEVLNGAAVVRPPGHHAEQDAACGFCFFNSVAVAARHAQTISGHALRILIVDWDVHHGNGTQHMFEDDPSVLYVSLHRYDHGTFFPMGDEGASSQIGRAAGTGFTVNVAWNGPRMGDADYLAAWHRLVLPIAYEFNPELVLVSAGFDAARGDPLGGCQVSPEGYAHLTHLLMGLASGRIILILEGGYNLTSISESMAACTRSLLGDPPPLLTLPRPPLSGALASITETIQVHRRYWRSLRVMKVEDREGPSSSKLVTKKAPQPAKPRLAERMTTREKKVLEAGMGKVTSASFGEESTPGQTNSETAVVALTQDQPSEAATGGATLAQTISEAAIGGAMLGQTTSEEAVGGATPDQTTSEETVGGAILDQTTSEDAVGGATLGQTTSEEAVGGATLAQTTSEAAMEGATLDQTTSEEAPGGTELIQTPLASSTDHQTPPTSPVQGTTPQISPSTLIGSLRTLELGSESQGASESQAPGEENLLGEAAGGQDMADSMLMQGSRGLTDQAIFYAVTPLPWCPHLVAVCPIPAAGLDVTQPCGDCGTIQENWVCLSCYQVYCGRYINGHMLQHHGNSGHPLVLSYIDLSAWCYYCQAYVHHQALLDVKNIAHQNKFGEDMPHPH
Experiment: Inhibition of HDAC6 in human MCF7 cells assessed as change in tubulin acetylation level at 1 uM after 24 hrs by Western blot analysis
Assay type: cell-based
Conditions: not given
In short: as §2

| inhibition | Compound |
| --- | --- |
| inactive | O=C(CCNC(=O)/C(Cc1ccc(O)c(Br)c1)=N/O)NO |

Biological target: T2, Histone deacetylase-like amidohydrolase (Alcaligenes sp. (strain DSM 11172) (Bordetella sp. (strain FB188)), UniProt Q70I53)
T2 sequence (Q70I53 whole entry): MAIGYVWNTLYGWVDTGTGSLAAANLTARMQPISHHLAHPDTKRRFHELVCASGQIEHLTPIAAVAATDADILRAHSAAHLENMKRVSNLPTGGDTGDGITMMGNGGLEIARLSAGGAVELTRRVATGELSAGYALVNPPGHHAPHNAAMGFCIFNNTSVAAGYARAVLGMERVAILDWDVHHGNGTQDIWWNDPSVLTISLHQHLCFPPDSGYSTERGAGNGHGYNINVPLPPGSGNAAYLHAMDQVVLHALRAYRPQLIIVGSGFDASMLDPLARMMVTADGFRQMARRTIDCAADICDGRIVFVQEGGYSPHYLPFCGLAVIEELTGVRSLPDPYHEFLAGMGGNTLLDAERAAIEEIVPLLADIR
Experiment: Inhibition of Bordetella sp. (strain FB188) N-terminus His-tagged HDAH expressed in Escherichia coli BL21 (DE3)
Design: species or system Alcaligenaceae bacterium FB188
Conditions: not given
In short: (§3)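 Recombinant N-terminal His6-tagged HDAH from Bordetella strain FB188, expressed in E. coli BL21, purified on zinc-loaded His-Trap column, eluted with 500 mM imidazole, dialyzed into assay buffer (>98% pure by SDS-PAGE). Tested directly against compounds; thiols generated in situ from disulfides with TCEP.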

| IC50 | Compound |
| --- | --- |
| 310 nM | O=C(CCNC(=O)/C(Cc1ccc(O)c(Br)c1)=N/O)NO |

Biological target: T3, Histone deacetylase 1 (Homo sapiens, UniProt Q13547)
Experiment: Inhibition of HDAC1 in human MCF7 cells assessed as up-regulation of acetylated histone H3 protein level at 1 uM after 24 hrs by Western blot analysis
Assay type: cell-based
Conditions: not given
In short: as §2

T3 sequence (Q13547 whole entry): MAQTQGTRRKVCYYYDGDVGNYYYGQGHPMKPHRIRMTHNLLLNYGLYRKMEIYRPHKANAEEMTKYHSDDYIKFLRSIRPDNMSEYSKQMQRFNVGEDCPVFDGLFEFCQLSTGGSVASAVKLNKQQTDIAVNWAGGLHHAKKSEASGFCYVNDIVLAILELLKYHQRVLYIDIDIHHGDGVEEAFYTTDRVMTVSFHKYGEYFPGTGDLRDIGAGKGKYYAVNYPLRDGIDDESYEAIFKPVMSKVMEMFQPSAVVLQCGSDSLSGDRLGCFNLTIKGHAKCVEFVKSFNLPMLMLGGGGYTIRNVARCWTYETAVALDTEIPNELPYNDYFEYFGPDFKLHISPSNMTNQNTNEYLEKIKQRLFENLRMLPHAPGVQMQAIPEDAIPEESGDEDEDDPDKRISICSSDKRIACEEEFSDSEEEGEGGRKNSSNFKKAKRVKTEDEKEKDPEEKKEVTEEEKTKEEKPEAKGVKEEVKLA

| inhibition | Compound |
| --- | --- |
| Active | O=C(CCNC(=O)/C(Cc1ccc(O)c(Br)c1)=N/O)NO |

Tested on: A549
Experiment: Growth inhibition of human A549 cells after 96 hrs by sulphorhodamine B assay
Assay type: functional
Conditions: A549, 96 h
In short: as §1

| Compound | GI50 |
| --- | --- |
| O=C(NCCS)/C(Cc1ccccc1)=N/O | 15.2 µM |
| CSCCNC(=O)/C(Cc1ccc(O)c(Br)c1)=N/O | > 50 µM |
| CO/N=C(\Cc1ccc(O)c(Br)c1)C(=O)NCCSSCCNC(=O)/C(Cc1ccc(O)c(Br)c1)=N/OC | 49.5 µM |

The remaining lines, values ahead:

| GI50 | Compound |
| --- | --- |
| 1.59 µM | O=C(CCNC(=O)/C(Cc1ccc(O)c(Br)c1)=N/O)NO |
| > 50 µM | CSCCNC(=O)/C(Cc1ccc(O)c(Br)c1)=N/N |

Tested on: MCF7
Experiment: Growth inhibition of human MCF7 cells after 96 hrs by sulphorhodamine B assay
Assay type: functional
Conditions: MCF7, 96 h
In short: as §1

| Compound | GI50 |
| --- | --- |
| O=C(NCCS)/C(Cc1ccccc1)=N/O | 9.38 µM |
| CSCCNC(=O)/C(Cc1ccc(O)c(Br)c1)=N/O | > 50 µM |

Other lines, results leading:

| GI50 | Compound |
| --- | --- |
| 1.13 µM | O=C(CCNC(=O)/C(Cc1ccc(O)c(Br)c1)=N/O)NO |
| > 50 µM | CSCCNC(=O)/C(Cc1ccc(O)c(Br)c1)=N/N |

Biological target: T4, Histone deacetylase 8 (Homo sapiens, UniProt Q9BY41)
T4 sequence (Q9BY41 whole entry): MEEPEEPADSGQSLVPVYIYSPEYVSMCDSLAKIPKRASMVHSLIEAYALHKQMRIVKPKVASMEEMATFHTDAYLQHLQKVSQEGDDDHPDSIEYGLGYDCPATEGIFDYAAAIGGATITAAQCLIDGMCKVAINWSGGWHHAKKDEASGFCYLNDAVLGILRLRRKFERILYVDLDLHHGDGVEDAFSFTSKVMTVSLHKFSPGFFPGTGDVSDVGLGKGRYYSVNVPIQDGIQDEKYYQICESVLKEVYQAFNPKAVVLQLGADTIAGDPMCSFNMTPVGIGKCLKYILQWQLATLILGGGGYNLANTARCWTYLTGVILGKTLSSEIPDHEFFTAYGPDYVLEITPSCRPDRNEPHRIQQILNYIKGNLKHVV
Experiment: Inhibition of human recombinant HDAC8 using Boc-lys(Ac)-AMC as substrate preincubated for 20 mins with substrate measured after 60 mins by fluorescence analysis
Conditions: not given

| IC50 | Compound |
| --- | --- |
| 1500 nM | O=C(CCNC(=O)/C(Cc1ccc(O)c(Br)c1)=N/O)NO |

Biological target: T5, Protein deacetylase HDAC6 (Homo sapiens, UniProt Q9UBN7)
T5 sequence (Q9UBN7 whole entry): T1 sequence (whole entry)
Experiment: Inhibition of human recombinant HDAC6 using Boc-lys(Ac)-AMC as substrate preincubated for 20 mins with substrate measured after 60 mins by fluorescence analysis
Conditions: not given

| Compound | IC50 |
| --- | --- |
| O=C(NCCS)/C(Cc1ccccc1)=N/O | 3.3 µM |
| CSCCNC(=O)/C(Cc1ccc(O)c(Br)c1)=N/O | > 50 µM |
| CO/N=C(\Cc1ccc(O)c(Br)c1)C(=O)NCCSSCCNC(=O)/C(Cc1ccc(O)c(Br)c1)=N/OC | 9.5 µM |

Now from value to molecule:

| IC50 | Compound |
| --- | --- |
| 0.19 µM | O=C(CCNC(=O)/C(Cc1ccc(O)c(Br)c1)=N/O)NO |
| > 50 µM | CSCCNC(=O)/C(Cc1ccc(O)c(Br)c1)=N/N |

Biological target: T3, Histone deacetylase 1
Experiment: Inhibition of human recombinant HDAC1 using Boc-lys(Ac)-AMC as substrate preincubated for 20 mins with substrate measured after 60 mins by fluorescence analysis
Conditions: not given

| Compound | IC50 |
| --- | --- |
| O=C(NCCS)/C(Cc1ccccc1)=N/O | 12 nM |
| CSCCNC(=O)/C(Cc1ccc(O)c(Br)c1)=N/O | 7700 nM |
| CO/N=C(\Cc1ccc(O)c(Br)c1)C(=O)NCCSSCCNC(=O)/C(Cc1ccc(O)c(Br)c1)=N/OC | 380 nM |

Other lines, results leading:

| IC50 | Compound |
| --- | --- |
| 2 nM | O=C(CCNC(=O)/C(Cc1ccc(O)c(Br)c1)=N/O)NO |
| 50000 nM | CSCCNC(=O)/C(Cc1ccc(O)c(Br)c1)=N/N |

Biological target: T6, Histone deacetylase-like amidohydrolase (Alcaligenes sp. (strain DSM 11172) (Bordetella sp. (strain FB188))) (UniProt Q70I53)
T6 sequence (whole entry): T2 sequence (Q70I53 whole entry)
Experiment: Inhibition of Bordetella sp. (strain FB188) N-terminus His-tagged HDAH expressed in Escherichia coli BL21 (DE3) up to 100 uM
Conditions: Alcaligenaceae bacterium FB188
In short: as §3

| Compound | inhibition |
| --- | --- |
| O=C(NCCS)/C(Cc1ccccc1)=N/O | inactive |
| CSCCNC(=O)/C(Cc1ccc(O)c(Br)c1)=N/O | inactive |
| CO/N=C(\Cc1ccc(O)c(Br)c1)C(=O)NCCSSCCNC(=O)/C(Cc1ccc(O)c(Br)c1)=N/OC | inactive |

The remaining lines, values ahead:

| inhibition | Compound |
| --- | --- |
| Active | O=C(CCNC(=O)/C(Cc1ccc(O)c(Br)c1)=N/O)NO |
| inactive | CSCCNC(=O)/C(Cc1ccc(O)c(Br)c1)=N/N |

Reference: ChEMBL document CHEMBL2046381, “Defining the mechanism of action and enzymatic selectivity of psammaplin A against its epigenetic targets” (J Med Chem, 2012)
